{"source": "paper PMC4929832", "about": "(Nature, 2016)", "key": {"ROCK1": {"target": "ROCK1 (Homo sapiens, UniProt Q13464)", "test": "kinase panel", "format": "biochemical"}, "RSK1": {"target": "RSK1 (Homo sapiens, UniProt Q15418)", "test": "kinase panel", "format": "biochemical"}, "PDK1": {"target": "PDK1 (Homo sapiens, UniProt O15530)", "test": "kinase panel", "format": "biochemical"}, "MARK4": {"target": "MARK4 (Homo sapiens, UniProt Q96L34)", "test": "kinase panel", "format": "biochemical"}, "AMP-A2B1G1": {"target": "AMP-A2B1G1 (Homo sapiens, UniProt P54646)", "test": "kinase panel", "format": "biochemical"}, "CLK4": {"target": "CLK4 (Homo sapiens, UniProt Q9HAZ1)", "sequence (Q9HAZ1 whole entry)": "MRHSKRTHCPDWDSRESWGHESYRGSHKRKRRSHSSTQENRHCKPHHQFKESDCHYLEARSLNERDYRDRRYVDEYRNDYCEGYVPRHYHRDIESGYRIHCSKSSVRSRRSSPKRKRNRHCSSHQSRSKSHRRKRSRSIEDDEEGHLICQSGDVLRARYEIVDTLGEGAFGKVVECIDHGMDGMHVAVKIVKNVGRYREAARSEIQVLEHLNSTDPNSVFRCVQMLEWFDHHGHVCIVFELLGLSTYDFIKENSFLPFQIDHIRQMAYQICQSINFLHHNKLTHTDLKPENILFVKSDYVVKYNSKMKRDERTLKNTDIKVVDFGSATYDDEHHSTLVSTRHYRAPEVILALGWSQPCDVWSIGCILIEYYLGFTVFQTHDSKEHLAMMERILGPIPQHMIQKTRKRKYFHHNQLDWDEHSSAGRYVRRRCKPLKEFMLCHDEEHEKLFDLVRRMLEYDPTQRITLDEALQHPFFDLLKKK", "test": "kinase panel", "format": "biochemical"}, "SIK": {"target": "SIK (Homo sapiens, UniProt P57059)", "test": "kinase panel", "format": "biochemical"}, "SNF1LK2": {"target": "SNF1LK2 (Homo sapiens, UniProt Q9H0K1)", "test": "kinase panel", "format": "biochemical"}, "DDR2": {"target": "DDR2 (Homo sapiens, UniProt Q16832)", "test": "kinase panel", "format": "biochemical"}, "MNK2": {"target": "MNK2 (Homo sapiens, UniProt Q9HBH9)", "test": "kinase panel", "format": "biochemical"}, "IGF1R": {"target": "IGF1R (Homo sapiens, UniProt P08069)", "test": "kinase panel", "format": "biochemical"}, "SRC": {"target": "SRC (Homo sapiens, UniProt P12931)", "test": "kinase panel", "format": "biochemical"}, "BRK": {"target": "BRK (Homo sapiens, UniProt Q13882)", "sequence (Q13882 whole entry)": "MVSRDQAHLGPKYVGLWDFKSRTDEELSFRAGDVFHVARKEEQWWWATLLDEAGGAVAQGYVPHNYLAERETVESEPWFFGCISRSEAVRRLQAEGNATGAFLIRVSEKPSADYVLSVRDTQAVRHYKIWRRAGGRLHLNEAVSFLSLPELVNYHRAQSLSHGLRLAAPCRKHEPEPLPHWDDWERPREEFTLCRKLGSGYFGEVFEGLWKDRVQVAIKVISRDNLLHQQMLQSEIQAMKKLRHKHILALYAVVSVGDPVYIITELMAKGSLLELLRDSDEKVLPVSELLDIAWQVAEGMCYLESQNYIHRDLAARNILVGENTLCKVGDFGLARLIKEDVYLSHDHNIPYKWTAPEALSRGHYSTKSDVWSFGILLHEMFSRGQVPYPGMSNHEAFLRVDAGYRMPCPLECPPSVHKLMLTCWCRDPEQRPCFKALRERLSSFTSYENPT", "test": "kinase panel", "format": "biochemical"}, "IKK-EPSILON": {"target": "IKK-EPSILON (Homo sapiens, UniProt Q14164)", "test": "kinase panel", "format": "biochemical"}, "MST3": {"target": "MST3 (Homo sapiens, UniProt Q9Y6E0)", "sequence (Q9Y6E0 whole entry)": "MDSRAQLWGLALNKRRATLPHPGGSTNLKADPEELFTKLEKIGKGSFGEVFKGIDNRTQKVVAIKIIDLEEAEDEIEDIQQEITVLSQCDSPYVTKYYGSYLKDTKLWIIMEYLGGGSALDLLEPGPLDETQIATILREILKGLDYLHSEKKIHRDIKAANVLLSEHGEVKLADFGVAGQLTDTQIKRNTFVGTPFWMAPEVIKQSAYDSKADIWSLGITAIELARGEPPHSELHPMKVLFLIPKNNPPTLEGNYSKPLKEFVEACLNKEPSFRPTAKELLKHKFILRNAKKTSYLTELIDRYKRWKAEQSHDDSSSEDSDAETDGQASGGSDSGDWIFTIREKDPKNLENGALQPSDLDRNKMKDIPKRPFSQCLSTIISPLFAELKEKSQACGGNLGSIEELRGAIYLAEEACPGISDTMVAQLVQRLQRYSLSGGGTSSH", "test": "kinase panel", "format": "biochemical"}, "TAOK3": {"target": "TAOK3 (Homo sapiens, UniProt Q9H2K8)", "sequence (Q9H2K8 whole entry)": "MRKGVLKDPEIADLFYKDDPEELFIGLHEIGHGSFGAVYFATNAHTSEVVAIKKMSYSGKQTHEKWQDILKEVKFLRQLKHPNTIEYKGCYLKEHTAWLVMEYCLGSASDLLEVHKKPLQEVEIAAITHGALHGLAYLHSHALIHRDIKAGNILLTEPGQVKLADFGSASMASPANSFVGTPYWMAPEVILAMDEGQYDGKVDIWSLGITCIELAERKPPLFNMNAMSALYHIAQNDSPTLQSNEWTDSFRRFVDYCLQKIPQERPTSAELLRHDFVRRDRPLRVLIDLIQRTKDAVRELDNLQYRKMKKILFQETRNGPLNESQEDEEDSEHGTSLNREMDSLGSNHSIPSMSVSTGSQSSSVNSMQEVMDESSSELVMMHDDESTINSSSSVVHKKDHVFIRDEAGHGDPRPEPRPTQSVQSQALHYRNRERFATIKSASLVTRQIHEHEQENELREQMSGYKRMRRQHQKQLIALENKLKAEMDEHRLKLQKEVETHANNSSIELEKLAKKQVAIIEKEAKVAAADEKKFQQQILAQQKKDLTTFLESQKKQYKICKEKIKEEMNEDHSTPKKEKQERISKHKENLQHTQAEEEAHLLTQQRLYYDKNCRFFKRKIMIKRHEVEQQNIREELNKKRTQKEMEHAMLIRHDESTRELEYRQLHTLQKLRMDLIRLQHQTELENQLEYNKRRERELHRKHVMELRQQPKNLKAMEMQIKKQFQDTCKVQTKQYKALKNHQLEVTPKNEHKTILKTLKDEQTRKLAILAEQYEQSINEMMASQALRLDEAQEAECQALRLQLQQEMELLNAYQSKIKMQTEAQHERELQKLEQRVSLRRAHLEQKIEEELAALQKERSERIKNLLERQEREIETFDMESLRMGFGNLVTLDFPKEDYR", "test": "kinase panel", "format": "biochemical"}, "CAMK2B": {"target": "CAMK2B (Homo sapiens, UniProt Q13554)", "test": "kinase panel", "format": "biochemical"}, "PKC-ZETA": {"target": "PKC-ZETA (Homo sapiens, UniProt Q05513)", "test": "kinase panel", "format": "biochemical"}, "EPH-B1": {"target": "EPH-B1 (Homo sapiens, UniProt P54762)", "sequence (P54762 18-984)": "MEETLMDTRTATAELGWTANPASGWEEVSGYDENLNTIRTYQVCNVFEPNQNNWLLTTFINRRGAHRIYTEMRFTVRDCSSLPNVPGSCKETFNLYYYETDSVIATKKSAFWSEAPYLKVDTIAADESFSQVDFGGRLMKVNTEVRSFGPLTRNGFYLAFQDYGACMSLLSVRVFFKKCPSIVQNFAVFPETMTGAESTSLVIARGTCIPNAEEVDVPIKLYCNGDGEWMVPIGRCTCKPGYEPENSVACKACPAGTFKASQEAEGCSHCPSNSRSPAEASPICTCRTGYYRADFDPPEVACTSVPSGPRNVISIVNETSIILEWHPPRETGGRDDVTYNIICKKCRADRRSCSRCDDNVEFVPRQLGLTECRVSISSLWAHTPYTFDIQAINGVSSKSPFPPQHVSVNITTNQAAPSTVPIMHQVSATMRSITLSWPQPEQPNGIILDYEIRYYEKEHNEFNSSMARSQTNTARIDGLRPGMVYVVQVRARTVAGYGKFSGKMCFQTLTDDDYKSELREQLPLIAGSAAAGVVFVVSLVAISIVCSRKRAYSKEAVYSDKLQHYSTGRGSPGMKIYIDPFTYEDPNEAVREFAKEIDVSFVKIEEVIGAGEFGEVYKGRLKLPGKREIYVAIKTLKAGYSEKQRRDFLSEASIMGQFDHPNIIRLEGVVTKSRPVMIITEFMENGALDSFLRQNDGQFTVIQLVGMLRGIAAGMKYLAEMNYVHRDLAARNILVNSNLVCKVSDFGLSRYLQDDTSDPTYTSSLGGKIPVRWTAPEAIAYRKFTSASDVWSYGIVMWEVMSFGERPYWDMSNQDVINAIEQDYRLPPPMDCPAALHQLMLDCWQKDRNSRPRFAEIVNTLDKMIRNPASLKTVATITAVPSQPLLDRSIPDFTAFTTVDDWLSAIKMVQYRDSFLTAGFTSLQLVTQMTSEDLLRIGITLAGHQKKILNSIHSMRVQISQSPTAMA", "test": "kinase panel", "format": "biochemical"}, "JAK3": {"target": "JAK3 (Homo sapiens, UniProt P52333)", "test": "kinase panel", "format": "biochemical"}, "PKN1": {"target": "PKN1 (Homo sapiens, UniProt Q16512)", "test": "kinase panel", "format": "biochemical"}, "TRKA": {"target": "TRKA (Homo sapiens, UniProt P04629)", "sequence (P04629 33-796)": "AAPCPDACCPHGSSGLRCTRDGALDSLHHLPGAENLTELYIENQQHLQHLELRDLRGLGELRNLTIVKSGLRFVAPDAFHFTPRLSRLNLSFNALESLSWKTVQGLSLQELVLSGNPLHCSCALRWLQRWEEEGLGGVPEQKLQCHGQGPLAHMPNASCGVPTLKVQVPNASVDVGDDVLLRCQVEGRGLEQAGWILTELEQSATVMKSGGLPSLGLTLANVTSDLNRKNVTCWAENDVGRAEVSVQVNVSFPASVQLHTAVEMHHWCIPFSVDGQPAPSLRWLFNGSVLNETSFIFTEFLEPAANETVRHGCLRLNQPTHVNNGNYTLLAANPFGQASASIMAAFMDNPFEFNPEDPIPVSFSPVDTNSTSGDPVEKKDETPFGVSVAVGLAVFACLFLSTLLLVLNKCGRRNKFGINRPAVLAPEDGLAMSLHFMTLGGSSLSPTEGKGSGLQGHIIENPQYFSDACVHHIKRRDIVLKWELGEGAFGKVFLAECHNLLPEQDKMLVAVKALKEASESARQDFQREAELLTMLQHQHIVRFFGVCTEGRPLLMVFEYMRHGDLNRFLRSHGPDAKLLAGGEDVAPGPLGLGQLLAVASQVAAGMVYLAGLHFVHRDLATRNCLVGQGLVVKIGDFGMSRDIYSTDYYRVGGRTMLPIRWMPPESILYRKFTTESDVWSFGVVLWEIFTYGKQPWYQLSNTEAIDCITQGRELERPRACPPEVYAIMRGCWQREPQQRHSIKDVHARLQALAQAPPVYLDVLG", "test": "kinase panel", "format": "biochemical"}, "FER": {"target": "FER (Homo sapiens, UniProt P16591)", "test": "kinase panel", "format": "biochemical"}, "LCK": {"target": "LCK (Homo sapiens, UniProt P06239)", "sequence (P06239 whole entry)": "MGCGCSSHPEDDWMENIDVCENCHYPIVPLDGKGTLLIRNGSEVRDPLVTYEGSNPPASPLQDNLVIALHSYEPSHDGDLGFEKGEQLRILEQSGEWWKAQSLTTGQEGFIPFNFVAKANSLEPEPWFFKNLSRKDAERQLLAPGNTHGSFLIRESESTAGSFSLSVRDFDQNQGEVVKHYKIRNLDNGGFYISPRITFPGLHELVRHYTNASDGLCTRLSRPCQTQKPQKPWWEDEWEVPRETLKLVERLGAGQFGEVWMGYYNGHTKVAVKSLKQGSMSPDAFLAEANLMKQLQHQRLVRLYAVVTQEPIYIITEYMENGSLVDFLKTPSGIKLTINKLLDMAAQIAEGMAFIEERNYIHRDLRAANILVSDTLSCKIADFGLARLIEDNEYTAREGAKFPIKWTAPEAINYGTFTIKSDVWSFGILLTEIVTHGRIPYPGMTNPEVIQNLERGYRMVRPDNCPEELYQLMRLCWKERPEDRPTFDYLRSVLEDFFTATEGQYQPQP", "test": "kinase panel", "format": "biochemical"}, "CDK5": {"target": "CDK5 (Homo sapiens, UniProt Q00535)", "test": "kinase panel", "format": "biochemical"}, "CDK5-P25": {"target": "CDK5-P25 (Homo sapiens, UniProt Q00535)", "sequence (Q00535 whole entry)": "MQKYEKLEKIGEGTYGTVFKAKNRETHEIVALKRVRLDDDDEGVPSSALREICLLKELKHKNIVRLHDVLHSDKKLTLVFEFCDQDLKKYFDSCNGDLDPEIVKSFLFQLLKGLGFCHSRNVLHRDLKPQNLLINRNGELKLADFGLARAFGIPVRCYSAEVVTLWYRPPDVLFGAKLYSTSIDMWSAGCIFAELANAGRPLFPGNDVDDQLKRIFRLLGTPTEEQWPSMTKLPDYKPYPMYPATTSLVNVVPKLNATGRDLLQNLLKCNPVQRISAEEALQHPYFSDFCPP", "sequence (Q15078 99-307 partner limits assumed)": "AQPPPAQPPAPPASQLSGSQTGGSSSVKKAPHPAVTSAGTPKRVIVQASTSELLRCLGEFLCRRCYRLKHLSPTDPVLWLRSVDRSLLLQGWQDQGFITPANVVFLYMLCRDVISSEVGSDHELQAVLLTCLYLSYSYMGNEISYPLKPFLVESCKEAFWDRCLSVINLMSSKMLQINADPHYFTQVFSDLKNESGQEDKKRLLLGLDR", "test": "kinase panel", "format": "biochemical"}, "FGFR2": {"target": "FGFR2 (Homo sapiens, UniProt P21802)", "test": "kinase panel", "format": "biochemical"}, "LRRK2-G2019S": {"target": "LRRK2-G2019S (Homo sapiens, UniProt Q5S007, G2019S)", "test": "kinase panel", "format": "biochemical"}, "PRKG2": {"target": "PRKG2 (Homo sapiens, UniProt Q13237)", "test": "kinase panel", "format": "biochemical"}, "FGR": {"target": "FGR (Homo sapiens, UniProt P09769)", "test": "kinase panel", "format": "biochemical"}, "PAK1": {"target": "PAK1 (Homo sapiens, UniProt Q13153)", "test": "kinase panel", "format": "biochemical"}, "CHEK2": {"target": "CHEK2 (Homo sapiens, UniProt O96017)", "test": "kinase panel", "format": "biochemical"}, "H1 receptor": {"target": "H1 receptor (Homo sapiens, UniProt P35367)", "test": "H1 receptor calcium assay", "format": "cell-based"}, "PXR Receptor": {"target": "PXR Receptor (Homo sapiens, UniProt O75469)", "test": "PXR Receptor antagonist assay", "format": "cell-based"}, "Serotonin 5HT2A": {"target": "Serotonin 5HT2A (Homo sapiens, UniProt P28223)", "test": "Serotonin 5HT2A calcium flux assay", "format": "cell-based"}, "[1]": {"tested_on": "exon19del/T790M EGFR Ba/F3 cells", "test": "Ba/F3 cell proliferation", "format": "cell-based", "details": "EAI045 with cetuximab (10 μg/ml)", "outline": "(§1)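 Ba/F3 cells, either parental or stably expressing mutant EGFR lines described earlier, were exposed to the test compound for 72 hours. Cell numbers were set empirically. Growth was read by MTS assay. Each point was run in six wells, and each experiment was repeated at least three times. Curves were fitted by non-linear regression to a sigmoidal dose response.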"}, "[2]": {"tested_on": "L858R/T790M/I941R EGFR Ba/F3 cells", "test": "Ba/F3 cell proliferation", "format": "cell-based", "details": "Ba/F3 L858R/T790M/I941R versus L858R/T790M", "outline": "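The I941R mutation was introduced into L858R/T790M EGFR by site-directed mutagenesis, and Ba/F3 stable clones were selected in puromycin (2 μg/ml). Cells were treated with the test compound for 72 h and growth was read by MTS assay. Points were run in six wells, with experiments repeated at least three times. Curves were fitted by non-linear regression to a sigmoidal dose response.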"}, "[3]": {"tested_on": "L858R/T790M/C797S EGFR Ba/F3 cells", "test": "Ba/F3 cell proliferation", "format": "cell-based", "details": "EAI045 in combination with cetuximab, 72 hours", "outline": "as §1"}, "[4]": {"target": "EGFR L858R/T790M in H1975 cells (Homo sapiens, UniProt P00533, L858R/T790M)", "test": "EGFR phosphorylation by western blotting", "format": "cell-based", "details": "western blot, 3h"}}, "note": "pIC50: −log10 of the molar value.", "data": [{"smiles": "O=C(Nc1nccs1)C(c1cc(F)ccc1O)N1Cc2ccccc2C1=O", "note": "(stereo not drawn) [EAI045, 2-(5-fluoro-2-hydroxyphenyl)-2-(1-oxo-2,3-dihydro-1H-isoindol-2-yl)-N-(1,3-thiazol-2-yl)acetamide]", "values": [{"measurement": "inhibition at 1 µM", "setting": "ROCK1", "result": 0, "unit": "%"}, {"measurement": "inhibition at 1 µM", "setting": "RSK1", "result": 0, "unit": "%"}, {"measurement": "inhibition at 1 µM", "setting": "PDK1", "result": 0, "unit": "%"}, {"measurement": "inhibition at 1 µM", "setting": "MARK4", "result": 0, "unit": "%"}, {"measurement": "inhibition at 1 µM", "setting": "AMP-A2B1G1", "result": 0, "unit": "%"}, {"measurement": "inhibition at 1 µM", "setting": "CLK4", "result": 0, "unit": "%"}, {"measurement": "inhibition at 1 µM", "setting": "SIK", "result": 0, "unit": "%"}, {"measurement": "inhibition at 1 µM", "setting": "SNF1LK2", "result": 0, "unit": "%"}, {"measurement": "inhibition at 1 µM", "setting": "DDR2", "result": 4, "unit": "%"}, {"measurement": "inhibition at 1 µM", "setting": "MNK2", "result": 3, "unit": "%"}, {"measurement": "inhibition at 1 µM", "setting": "IGF1R", "result": 4, "unit": "%"}, {"measurement": "inhibition at 1 µM", "setting": "SRC", "result": 0, "unit": "%"}, {"measurement": "inhibition at 1 µM", "setting": "BRK", "result": 0, "unit": "%"}, {"measurement": "inhibition at 1 µM", "setting": "IKK-EPSILON", "result": 0, "unit": "%"}, {"measurement": "inhibition at 1 µM", "setting": "MST3", "result": 0, "unit": "%"}, {"measurement": "inhibition at 1 µM", "setting": "TAOK3", "result": 0, "unit": "%"}, {"measurement": "inhibition at 1 µM", "setting": "CAMK2B", "result": 0, "unit": "%"}, {"measurement": "inhibition at 1 µM", "setting": "PKC-ZETA", "result": 0, "unit": "%"}, {"measurement": "inhibition at 1 µM", "setting": "EPH-B1", "result": 0, "unit": "%"}, {"measurement": "inhibition at 1 µM", "setting": "JAK3", "result": 0, "unit": "%"}, {"measurement": "inhibition at 1 µM", "setting": "PKN1", "result": 0, "unit": "%"}, {"measurement": "inhibition at 1 µM", "setting": "TRKA", "result": 0, "unit": "%"}, {"measurement": "inhibition at 1 µM", "setting": "FER", "result": 4, "unit": "%"}, {"measurement": "inhibition at 1 µM", "setting": "LCK", "result": 0, "unit": "%"}, {"measurement": "inhibition at 1 µM", "setting": "CDK5", "result": 0, "unit": "%"}, {"measurement": "inhibition at 1 µM", "setting": "CDK5-P25", "result": 0, "unit": "%"}, {"measurement": "inhibition at 1 µM", "setting": "FGFR2", "result": 1, "unit": "%"}, {"measurement": "inhibition at 1 µM", "setting": "LRRK2-G2019S", "result": 0, "unit": "%"}, {"measurement": "inhibition at 1 µM", "setting": "PRKG2", "result": 8, "unit": "%"}, {"measurement": "inhibition at 1 µM", "setting": "FGR", "result": 0, "unit": "%"}, {"measurement": "inhibition at 1 µM", "setting": "PAK1", "result": 0, "unit": "%"}, {"measurement": "inhibition at 1 µM", "setting": "CHEK2", "result": 0, "unit": "%"}, {"measurement": "pIC50", "setting": "H1 receptor", "result": "< 4.52"}, {"measurement": "pIC50", "setting": "PXR Receptor", "result": "< 5.52"}, {"measurement": "pIC50", "setting": "Serotonin 5HT2A", "result": "< 4.52"}, {"measurement": "proliferation", "setting": "[1]", "result": "not inhibited"}, {"measurement": "sensitivity of proliferation to the allosteric inhibitor", "setting": "[2]", "result": "dramatically more sensitive"}, {"measurement": "inhibition of proliferation", "setting": "[3]", "result": "potently inhibited"}, {"measurement": "EGFR autophosphorylation", "setting": "[4]", "result": "potently decreased, but did not completely eliminate EGFR autophosphorylation"}]}]}
